According to ChEMBL document CHEMBL1153963, “Phenanthrene-based tylophorine-1 (PBT-1) inhibits lung cancer cell growth through the Akt and NF-kappaB pathways” (J Med Chem, 2009):
≈ marks a conversion by molar mass, not a printed value.

How the values were obtained:
[1] = Cytotoxicity against human CL1-0 cells assessed as growth inhibition after 48 hrs by MTS assay; type: functional, cell-based
Procedure, shortened: (§1)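 Cells seeded in four replicates at 2×10^3 per well in complete RPMI 1640 with drug (0, 0.1, 0.25, 0.5, 0.75 µg/mL in the cell-line panel), 48 h at 37 °C, 5% CO2. Viability read by MTS reagent, absorbance at 490 nm, expressed as percent of untreated control; IC50 taken as concentration giving 50% growth inhibition.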

A549 = test: Cytotoxicity against human A549 cells assessed as growth inhibition after 48 hrs by MTS assay; type: functional, cell-based; details: A549, 48 h; procedure, shortened: as §1
CL1-0 [2] = test: Effect on NFKB1A gene expression in human CL1-0 cells assessed as change in gene expression at 0.5 ug/mL after 24 hrs by DNA microarray relative to control; type: functional
Procedure, shortened: (§2)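 Total RNA from CL1-0 cells treated 24 h with 0.5 µg/mL drug or untreated; mRNA isolated and run on human DNA microarrays; genes with statistically significant twofold change versus control reported as fold change, mean ± SD.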

CL1-0 [3] = test: Effect on TNFRSF10B gene expression in human CL1-0 cells assessed as change in gene expression at 0.5 ug/mL after 24 hrs by DNA microarray relative to control; type: functional
Procedure, shortened: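 Total RNA extracted from treated or untreated CL1-0 cells, mRNA isolated, hybridized to human DNA microarray; genes scored by statistically significant twofold expression difference versus untreated control; fold change given as mean ± SD.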

CL1-0 [4] = test: Effect on IRAK1 gene expression in human CL1-0 cells assessed as change in gene expression at 0.5 ug/mL after 24 hrs by DNA microarray relative to control; type: functional; procedure, shortened: as §2
NCI-H460 = test: Cytotoxicity against human H460 cells assessed as growth inhibition after 48 hrs by MTS assay; type: functional, cell-based; details: NCI-H460, 48 h; procedure, shortened: as §1
CL1-0 [5] = test: Effect on BCL2L1 gene expression in human CL1-0 cells assessed as change in gene expression by RT-PCR relative to control; type: functional
Procedure, shortened: (§3)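 Real-time quantitative RT-PCR on CL1-0 RNA to validate microarray changes, SYBR Green chemistry with gene-specific primers, GAPDH as internal control; fold change versus untreated control reported as mean ± SD.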

CL1-0 [6] = test: Effect on AKT3 gene expression in human CL1-0 cells assessed as change in gene expression by RT-PCR relative to control; type: functional; procedure, shortened: as §3
CL1-0 [7] = test: Effect on PIK3CD gene expression in human CL1-0 cells assessed as change in gene expression at 0.5 ug/mL after 24 hrs by DNA microarray relative to control; type: functional; procedure, shortened: as §2
CL1-0 [8] = test: Effect on PPP3CA gene expression in human CL1-0 cells assessed as change in gene expression at 0.5 ug/mL after 24 hrs by DNA microarray relative to control; type: functional; procedure, shortened: as §2
CL1-0 [9] = test: Induction of apoptosis in human CL1-0 cells at 0.75 ug/mL after 24 hrs by propidium iodide and annexin V staining; type: functional
Procedure, shortened: (§4)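 CL1-0 cells treated with increasing concentrations for 24 h, resuspended in Annexin-binding buffer, stained with Alexa Fluor 488 Annexin V and PI for 15 min at room temperature, analyzed by flow cytometry; single-stain controls set apoptotic and necrotic windows.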

CL1-0 [10] = test: Induction of apoptosis in human CL1-0 cells at 0.5 ug/mL after 24 hrs by propidium iodide and annexin V staining; type: functional; procedure, shortened: as §4
CL1-0 [11] = test: Effect on PRKACA gene expression in human CL1-0 cells assessed as change in gene expression at 0.5 ug/mL after 24 hrs by DNA microarray relative to control; type: functional; procedure, shortened: as §2
[12] = Cytotoxicity against human CL1-5 cells assessed as growth inhibition after 48 hrs by MTS assay; type: functional, cell-based; details: CL1-5, 48 h; procedure, shortened: as §1
CL1-0 [13] = test: Effect on CFLAR gene expression in human CL1-0 cells assessed as change in gene expression by RT-PCR relative to control; type: functional; procedure, shortened: as §3
CL1-0 [14] = test: Effect on TNFRSF10B gene expression in human CL1-0 cells assessed as change in gene expression by RT-PCR relative to control; type: functional
Procedure, shortened: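 Microarray hits validated by real-time quantitative RT-PCR with SYBR Green chemistry and gene-specific primers; GAPDH used as internal control; fold change versus untreated control as mean ± SD.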

CL1-0 [15] = test: Effect on PPP3CA gene expression in human CL1-0 cells assessed as change in gene expression by RT-PCR relative to control; type: functional; procedure, shortened: as §3
CL1-0 [16] = test: Effect on IRAK1 gene expression in human CL1-0 cells assessed as change in gene expression by RT-PCR relative to control; type: functional; procedure, shortened: as §3
CL1-0 [17] = test: Effect on PDK1 gene expression in human CL1-0 cells assessed as change in gene expression at 0.5 ug/mL after 24 hrs by DNA microarray relative to control; type: functional; procedure, shortened: as §2
CL1-0 [18] = test: Effect on PRKACA gene expression in human CL1-0 cells assessed as change in gene expression by RT-PCR relative to control; type: functional; procedure, shortened: as §3
CL1-0 [19] = test: Effect on NFKB1A gene expression in human CL1-0 cells assessed as change in gene expression by RT-PCR relative to control; type: functional; procedure, shortened: as §3
CL1-0 [20] = test: Effect on CFLAR gene expression in human CL1-0 cells assessed as change in gene expression at 0.5 ug/mL after 24 hrs by DNA microarray relative to control; type: functional; procedure, shortened: as §2
CL1-0 [21] = test: Effect on MAP3K14 gene expression in human CL1-0 cells assessed as change in gene expression at 0.5 ug/mL after 24 hrs by DNA microarray relative to control; type: functional; procedure, shortened: as §2
CL1-0 [22] = test: Effect on BCL2L1 gene expression in human CL1-0 cells assessed as change in gene expression at 0.5 ug/mL after 24 hrs by DNA microarray relative to control; type: functional; procedure, shortened: as §2
CL1-0 [23] = test: Effect on AKT3 gene expression in human CL1-0 cells assessed as change in gene expression at 0.5 ug/mL after 24 hrs by DNA microarray relative to control; type: functional; procedure, shortened: as §2
CL1-0 [24] = test: Effect on PDK1 gene expression in human CL1-0 cells assessed as change in gene expression by RT-PCR relative to control; type: functional; procedure, shortened: as §3
CL1-0 [25] = test: Effect on PIK3CD gene expression in human CL1-0 cells assessed as change in gene expression by RT-PCR relative to control; type: functional; procedure, shortened: as §3
CL1-0 [26] = test: Effect on MAP3K14 gene expression in human CL1-0 cells assessed as change in gene expression by RT-PCR relative to control; type: functional; procedure, shortened: as §3
PC-9 = test: Cytotoxicity against human PC9 cells assessed as growth inhibition after 48 hrs by MTS assay; type: functional, cell-based; details: PC-9, 48 h; procedure, shortened: as §1
CL1-0 [27] = test: Induction of apoptosis in human CL1-0 cells at 0.25 ug/mL after 24 hrs by propidium iodide and annexin V staining; type: functional; procedure, shortened: as §4
[28] = Homo sapiens, CL1-0, 48 h, read-out: IC50

For `COc1ccc2c(CNCCCCCCO)cc3cc4c(cc3c2c1)OCO4`, the IC50 [1, 28] was greater than 2 µg/mL.
With `COc1ccc2c(CN3CCC(CCO)CC3)cc3cc4c(cc3c2c1)OCO4.Cl` the IC50 [1, 28] was 0.46 µg/mL and the IC50 ([1]; cl1-0) was “Dose-dependent effect”.
For `COc1ccc2c(CN3CCC(CO)CC3)cc3cc4c(cc3c2c1)OCO4`, the IC50 (A549) was 0.2 µg/mL (≈ 0.527 µM), the “fold change (FC)” value (CL1-0 [2]) was 2.23 and the “fold change (FC)” value (CL1-0 [3]) was 2.53. For the same molecule, the “fold change (FC)” value (CL1-0 [4]) was 2.1, the IC50 (NCI-H460) was 0.2 µg/mL (≈ 0.527 µM) and the “fold change (FC)” value (CL1-0 [5]) was 1.83. The “fold change (FC)” value (CL1-0 [6]) was 1.61, the “fold change (FC)” value (CL1-0 [7]) was 2.03 and the “fold change (FC)” value (CL1-0 [8]) was 2.53. For the same molecule, the Activity (CL1-0 [9]) was 11.03%, the Activity (CL1-0 [10]) was 9.56% and the “fold change (FC)” value (CL1-0 [11]) was 5.38. The IC50 [12] was 0.2 µg/mL (≈ 0.527 µM), the “fold change (FC)” value (CL1-0 [13]) was 2.8 and the “fold change (FC)” value (CL1-0 [14]) was 1.71. For the same molecule, the “fold change (FC)” value (CL1-0 [15]) was 5.31, the IC50 [1, 28] was 0.81 µg/mL (≈ 2.13 µM) and the IC50 ([1]; cl1-0) was “Dose-dependent effect”. For the same molecule, the “fold change (FC)” value (CL1-0 [16]) was 2.23, the “fold change (FC)” value (CL1-0 [17]) was 0.26 and the “fold change (FC)” value (CL1-0 [18]) was 1.39. The “fold change (FC)” value (CL1-0 [19]) was 6.8, the “fold change (FC)” value (CL1-0 [20]) was 3.01 and the “fold change (FC)” value (CL1-0 [21]) was 2.25. The “fold change (FC)” value (CL1-0 [22]) was 2.7, the “fold change (FC)” value (CL1-0 [23]) was 0.48 and the “fold change (FC)” value (CL1-0 [24]) was 0.56. The “fold change (FC)” value (CL1-0 [25]) was 1.69, the “fold change (FC)” value (CL1-0 [26]) was 2.94 and the IC50 (PC-9) was 0.2 µg/mL (≈ 0.527 µM). It also gave an Activity (CL1-0 [27]) of 5.96%.
For `COc1ccc2c(CN3CCC(CO)CC3)cc3cc4c(cc3c2c1)OCO4.Cl`, the IC50 [1, 28] was 0.44 µg/mL and the IC50 ([1]; cl1-0) was “Dose-dependent effect”.
`COc1ccc2c(CN3CCC(C(=O)O)CC3)cc3cc4c(cc3c2c1)OCO4` gave an IC50 [1, 28] greater than 2 µg/mL.
In the case of `COc1ccc2c(CNCCCCCC(=O)O)cc3cc4c(cc3c2c1)OCO4`, the IC50 [1, 28] is reported as greater than 2 µg/mL.
For `COc1ccc2c(CN3CCN(c4ccc(O)cc4)CC3)cc3cc4c(cc3c2c1)OCO4`, the IC50 [1, 28] was greater than 2 µg/mL.
For `COc1ccc2c(CN3CCC(CCO)CC3)cc3cc4c(cc3c2c1)OCO4`, the IC50 [1, 28] was 0.37 µg/mL (≈ 0.94 µM) and the IC50 ([1]; cl1-0) was “Dose-dependent effect”.
`COc1ccc2c(CN3CCN(c4ccc(Cl)cc4)CC3)cc3cc4c(cc3c2c1)OCO4` gave an IC50 [1, 28] greater than 2 µg/mL.
`COc1ccc2c(CN3CCN(CCO)CC3)cc3cc4c(cc3c2c1)OCO4` showed an IC50 [1, 28] greater than 2 µg/mL.
